Reference: ChEMBL document CHEMBL1914309, “Binding of isoxazole and pyrazole derivatives of curcumin with the activator binding domain of novel protein kinase C” (Bioorg Med Chem, 2011)

What was measured:
[1] = Solubility of the compound; type: physicochemical
[2] = molecular target: T1, Protein kinase C epsilon type (Homo sapiens, UniProt Q02156); assay: Binding affinity to PKCepsilon C1B subdomain after 1 hr by fluorescence quenching analysis
T1 sequence (Q02156 whole entry): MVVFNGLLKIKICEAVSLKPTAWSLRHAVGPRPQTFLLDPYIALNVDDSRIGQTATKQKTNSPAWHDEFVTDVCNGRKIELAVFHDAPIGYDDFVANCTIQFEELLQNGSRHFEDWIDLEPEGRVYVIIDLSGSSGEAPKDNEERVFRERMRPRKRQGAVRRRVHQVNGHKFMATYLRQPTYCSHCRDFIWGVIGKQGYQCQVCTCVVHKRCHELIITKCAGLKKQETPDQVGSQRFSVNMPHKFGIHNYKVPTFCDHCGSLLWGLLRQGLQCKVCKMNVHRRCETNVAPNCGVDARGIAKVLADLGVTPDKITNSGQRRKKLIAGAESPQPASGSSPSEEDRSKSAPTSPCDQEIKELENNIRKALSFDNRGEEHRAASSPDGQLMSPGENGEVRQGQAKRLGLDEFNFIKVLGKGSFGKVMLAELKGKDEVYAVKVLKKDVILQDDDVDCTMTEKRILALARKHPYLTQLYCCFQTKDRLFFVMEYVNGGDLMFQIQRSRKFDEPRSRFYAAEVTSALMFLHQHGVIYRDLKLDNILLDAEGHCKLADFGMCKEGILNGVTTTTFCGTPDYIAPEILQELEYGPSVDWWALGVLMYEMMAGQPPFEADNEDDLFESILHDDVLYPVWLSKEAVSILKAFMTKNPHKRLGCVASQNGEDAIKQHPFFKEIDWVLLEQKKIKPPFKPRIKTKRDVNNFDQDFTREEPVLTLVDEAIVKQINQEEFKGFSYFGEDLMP
Summary of the method: (§1)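 Purified C1B subdomain of PKC delta, epsilon or theta was titrated with ligand in 50 mM Tris, 150 mM NaCl, 2 mM DTT, ZnSO4, pH 7.2, at 25 °C. Intrinsic fluorescence was excited at 280 nm and emission recorded from 300–550 nm. (F0−F)/F at 350 nm was plotted against ligand concentration, and the curve was fitted to a modified Hill equation to give EC50 and Hill coefficient.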

[3] = molecular target: Protein kinase C theta type (Homo sapiens, UniProt Q04759); assay: Binding affinity to PKCtheta C1B subdomain after 1 hr by fluorescence quenching analysis; summary of the method: as §1
[4] = Selectivity ratio of EC50 for PKCepsilon C1B subdomain to EC50 for PKCtheta C1B subdomain
Summary of the method: (§2)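 Ratios of EC50 values, each taken from a modified-Hill fit of intrinsic tryptophan/tyrosine fluorescence quenching (excitation 280 nm, read at 350 nm) of the C1B subdomains in Tris/NaCl/DTT/ZnSO4 buffer, pH 7.2, at 25 °C.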

[5] = molecular target: Protein kinase C delta type (Homo sapiens, UniProt Q05655); assay: Binding affinity to PKCdelta C1B subdomain after 1 hr by fluorescence quenching analysis; summary of the method: as §1
[6] = Selectivity ratio of EC50 for PKCdelta C1B subdomain to EC50 for PKCtheta C1B subdomain; summary of the method: as §2

Sequence of Protein kinase C delta type (Q05655 whole entry): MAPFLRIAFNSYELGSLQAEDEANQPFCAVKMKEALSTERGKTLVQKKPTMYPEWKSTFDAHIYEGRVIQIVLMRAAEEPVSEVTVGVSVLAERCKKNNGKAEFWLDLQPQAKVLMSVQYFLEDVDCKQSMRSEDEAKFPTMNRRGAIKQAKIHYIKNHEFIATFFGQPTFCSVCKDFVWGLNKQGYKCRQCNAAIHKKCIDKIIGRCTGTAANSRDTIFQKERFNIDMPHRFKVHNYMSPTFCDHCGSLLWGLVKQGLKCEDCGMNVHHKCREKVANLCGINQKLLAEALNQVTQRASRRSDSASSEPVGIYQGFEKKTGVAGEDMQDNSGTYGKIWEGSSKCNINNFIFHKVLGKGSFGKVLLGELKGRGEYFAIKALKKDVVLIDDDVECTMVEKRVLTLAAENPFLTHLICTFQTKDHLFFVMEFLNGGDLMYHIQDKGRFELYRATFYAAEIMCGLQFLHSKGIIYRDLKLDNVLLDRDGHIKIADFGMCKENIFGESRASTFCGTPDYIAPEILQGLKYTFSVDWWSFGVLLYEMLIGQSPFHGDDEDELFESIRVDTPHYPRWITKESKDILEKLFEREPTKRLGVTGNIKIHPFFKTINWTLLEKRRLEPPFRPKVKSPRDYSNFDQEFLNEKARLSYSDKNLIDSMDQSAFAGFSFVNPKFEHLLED
Sequence of Protein kinase C theta type (Q04759 whole entry): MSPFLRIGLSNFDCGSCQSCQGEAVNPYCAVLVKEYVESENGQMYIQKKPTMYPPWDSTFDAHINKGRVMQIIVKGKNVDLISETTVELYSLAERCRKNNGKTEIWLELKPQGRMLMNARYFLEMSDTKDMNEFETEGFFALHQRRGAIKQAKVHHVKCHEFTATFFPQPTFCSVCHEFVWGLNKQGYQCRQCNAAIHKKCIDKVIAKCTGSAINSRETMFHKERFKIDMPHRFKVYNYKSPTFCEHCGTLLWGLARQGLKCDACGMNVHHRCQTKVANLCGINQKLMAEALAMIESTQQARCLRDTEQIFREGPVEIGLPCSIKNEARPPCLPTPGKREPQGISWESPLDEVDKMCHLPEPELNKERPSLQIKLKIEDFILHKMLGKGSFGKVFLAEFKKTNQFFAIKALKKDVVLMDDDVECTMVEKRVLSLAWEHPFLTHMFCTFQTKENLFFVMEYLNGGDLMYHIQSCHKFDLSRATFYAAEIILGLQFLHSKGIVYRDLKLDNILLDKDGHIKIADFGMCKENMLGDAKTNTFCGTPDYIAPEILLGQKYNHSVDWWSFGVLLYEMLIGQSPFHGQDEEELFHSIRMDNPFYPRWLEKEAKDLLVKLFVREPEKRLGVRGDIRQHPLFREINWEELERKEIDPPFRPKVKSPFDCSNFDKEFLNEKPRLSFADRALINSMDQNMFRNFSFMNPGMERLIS

Structure (SMILES)	solubility [1]	EC50 [2]	EC50 [3]	Ratio EC50 [4]	EC50 [5]	Ratio EC50 [6]
CCCCCCCCOc1ccc(/C=C/c2cc(/C=C/c3ccc(OCCCCCCCC)c(OC)c3)on2)cc1OC	Insoluble	–	–	–	–	–
COc1cc(/C=C/c2cc(/C=C/c3ccc(O)c(OC)c3)[nH]n2)ccc1O [CURCUMIN PYRAZOLE]	–	18.8 µM	7.25 µM	2	15 µM	2
CCCCOc1ccc(/C=C/c2cc(/C=C/c3ccc(OCCCC)c(OC)c3)on2)cc1OC	–	23.4 µM	7.14 µM	–	25.2 µM	–

The remaining lines, values ahead:

solubility [1]	EC50 [2]	EC50 [3]	Ratio EC50 [4]	EC50 [5]	Ratio EC50 [6]	Structure (SMILES)
–	11.8 µM	3.16 µM	3	11.5 µM	3	COc1cc(/C=C/c2cc(/C=C/c3ccc(O)c(OC)c3)on2)ccc1O
–	16.1 µM	15.8 µM	–	21.6 µM	–	CCCCOc1ccc(/C=C/c2cc(/C=C/c3ccc(O)c(OC)c3)n[nH]2)cc1OC
